Data taken from ChEMBL document CHEMBL1828528, “Acyclic nucleoside thiophosphonates as potent inhibitors of HIV and HBV replication” (Eur J Med Chem, 2011).
Activity calls are given as the source filed them. The calls are words filed in the database; no cut-off is given here.

Columns and labels:
[1] = system: Human immunodeficiency virus 1; assay: Antiviral activity against 100 TCID50 wild-type Human immunodeficiency virus 1 3B infected in CEM cells assessed as inhibition of syncytia formation after 4 days by microscopic analysis; format: functional, organism-based; conditions: CCRF-CEM, 96 h
Outline: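 Human CEM cells (~3 × 10^5 cells/cm3) infected with 100 CCID50/mL HIV-1 IIIB and seeded into wells holding compound dilutions. After 4 days at 37 °C, giant-cell (syncytium) formation was scored microscopically. EC50 is the concentration inhibiting syncytia formation by 50%.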

[2] = system: Human immunodeficiency virus 2; assay: Antiviral activity against 100 TCID50 wild-type Human immunodeficiency virus type 2 ROD infected in C8166 cells assessed as inhibition of syncytia formation after 4 days by microscopic analysis; format: functional, organism-based; conditions: Human immunodeficiency virus 2, ISOLATE ROD, C8166, 96 h
[3] = system: Human immunodeficiency virus 1; assay: Antiviral activity against 125 TCID50 wild type HIV1 LAI infected in human H9 cells assessed as reduction in viral replication measured on day 7 post infection by reverse transcriptase activity; format: functional, organism-based; conditions: Human immunodeficiency virus 1, LAI, H9, 168 h
Outline: (§1)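 PHA-P-activated PBMC (1.5 × 10^5; donor cells stimulated 3 days with 1 μg/mL PHA-P plus 5 IU/mL IL-2) or H9 cells (5 × 10^5) in RPMI-1640/10% FCS. Cells pre-treated 30 min with graded compound concentrations, then infected with HIV-1 LAI (100 or 125 TCID50). Supernatant RT activity read on day 7. EC50 from quadratic fit of % inhibition; triplicates, PBMC repeated with a second donor.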

[4] = system: Human immunodeficiency virus 1; assay: Antiviral activity against 6250 TCID50 wild type HIV1 LAI infected in human H9 cells assessed as reduction in viral replication measured on day 7 post infection by reverse transcriptase activity; format: functional, organism-based; conditions: Human immunodeficiency virus 1, LAI, H9, 168 h
Outline: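 H9 cells in RPMI-1640/10% FCS given graded compound concentrations, then infected with a high inoculum of 6250 TCID50 HIV-1 LAI. Supernatant reverse transcriptase activity measured on day 7 post infection. EC50 taken as the concentration giving 50% reduction of viral replication.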

[5] = system: Human immunodeficiency virus 1; assay: Antiviral activity against 100 TCID50 wild type HIV1 LAI infected in human PBMC assessed as reduction in viral replication measured on day 7 post infection by reverse transcriptase activity; format: functional, organism-based; conditions: Human immunodeficiency virus 1, LAI, 168 h; outline: as §1
[6] = Cytotoxicity against […]-activated human PBMC on day 7 by MTT assay; format: cell-based
Outline: (§2)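 Uninfected PHA-P-activated PBMC and H9 cells exposed to graded compound concentrations. Viability by MTT on day 7. CC50 from quadratic fit of % viability against concentration; triplicates.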

[7] = Cytotoxicity against […]-activated human H9 cells on day 7 by MTT assay; format: cell-based; outline: as §2
[8] = system: Human immunodeficiency virus 1; assay: Antiviral activity against HIV1 clade A isolate 4113 infected in human H9 cells assessed as inhibition of viral replication; format: functional, organism-based; conditions: Human immunodeficiency virus 1, clade A isolate 4113, H9
Outline: (§3)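 H9 cells infected with HIV-1 clinical isolates of clades A, B, C, D, A/E, F and G, in the presence of graded compound concentrations. EC50 is the concentration reducing viral replication by 50%.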

[9] = system: Human immunodeficiency virus 1; assay: Antiviral activity against HIV1 clade B isolate 1722 infected in human H9 cells assessed as inhibition of viral replication; format: functional, organism-based; conditions: Human immunodeficiency virus 1, clade B isolate 1722, H9; outline: as §3
[10] = system: Human immunodeficiency virus 1; assay: Antiviral activity against HIV1 clade C isolate 2914 infected in human H9 cells assessed as inhibition of viral replication; format: functional, organism-based; conditions: Human immunodeficiency virus 1, clade C isolate 2914, H9; outline: as §3
[11] = system: Human immunodeficiency virus 1; assay: Antiviral activity against HIV1 clade D isolate 1649 infected in human H9 cells assessed as inhibition of viral replication; format: functional, organism-based; conditions: Human immunodeficiency virus 1, clade D isolate 1649, H9; outline: as §3
[12] = system: Human immunodeficiency virus 1; assay: Antiviral activity against HIV1 clade A/E isolate 2165 infected in human H9 cells assessed as inhibition of viral replication; format: functional, organism-based; conditions: Human immunodeficiency virus 1, clade A/E isolate 2165, H9; outline: as §3
[13] = system: Human immunodeficiency virus 1; assay: Antiviral activity against HIV1 clade F isolate 2338 infected in human H9 cells assessed as inhibition of viral replication; format: functional, organism-based; conditions: Human immunodeficiency virus 1, clade F isolate 2338, H9; outline: as §3
[14] = system: Human immunodeficiency virus 1; assay: Antiviral activity against HIV1 clade G isolate 3187 infected in human H9 cells assessed as inhibition of viral replication; format: functional, organism-based; conditions: Human immunodeficiency virus 1, clade G isolate 3187, H9; outline: as §3
[15] = system: Respiratory syncytial virus; assay: Antiviral activity against Respiratory syncytial virus infected in HeLa cells assessed as inhibition of virus-induced cytopathic effect up to 200 uM measured on day 3 post infection by microscopic analysis; format: functional, organism-based
Outline: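 HeLa monolayers at confluency infected with 100 CCID50 of virus. Compound dilutions up to 200 μM added after 1–2 h adsorption. Cytopathic effect recorded microscopically on day 3 relative to untreated controls.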

Influenza A virus = assay: Antiviral activity against influenza A virus; format: functional, organism-based
Influenza B virus = assay: Antiviral activity against influenza B virus; format: functional, organism-based
[16] = system: Mammalian orthoreovirus 1; assay: Antiviral activity against Reovirus 1 infected in african green monkey Vero cells assessed as inhibition of virus-induced cytopathic effect up to 200 uM measured on day 3 post infection by microscopic analysis; format: functional, organism-based
Outline: (§4)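 Confluent Vero cell monolayers inoculated with 100 CCID50 of virus. Compound added after 1–2 h adsorption, tested up to 200 μM. Microscopic CPE scoring on day 3 post infection versus untreated controls.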

Sindbis virus = assay: Antiviral activity against Sindbis virus infected in african green monkey Vero cells assessed as inhibition of virus-induced cytopathic effect up to 200 uM measured on day 3 post infection by microscopic analysis; format: functional, organism-based; outline: as §4
Feline coronavirus = assay: Antiviral activity against Feline coronavirus infected in CrFK cells assessed as inhibition of virus-induced cytopathic effect up to 200 uM measured on day 3 post infection by microscopic analysis; format: functional, organism-based
Outline: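 Confluent CrFK cells inoculated with 100 CCID50 of virus. Compounds up to 200 μM added after 1–2 h adsorption. Cytopathic effect recorded microscopically at day 3 relative to untreated controls.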

HeLa = assay: Cytotoxicity against human HeLa cells up to 200 uM; format: cell-based
Outline: (§5)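 Uninfected confluent Vero, CrFK, HEL or HeLa cultures incubated with serial compound dilutions (up to 200 μM) for the same period as the antiviral assays. Minimal toxic concentration is the lowest giving microscopically detectable alteration of cell morphology.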

Vero = assay: Cytotoxicity against african green monkey Vero cells up to 200 uM; format: cell-based; conditions: chlorocebus sabaeus; outline: as §5
[17] = Cytotoxicity against feline kidney CRFK cells up to 200 uM; format: cell-based, Felis catus; conditions: cat; outline: as §5
Human alphaherpesvirus 1 [18] = assay: Antiviral activity against Herpes simplex virus type 1 KOS infected in HEL cells assessed as inhibition of virus-induced cytopathic effect; format: functional, organism-based; conditions: Human alphaherpesvirus 1, KOS
Outline: (§6)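 Confluent HEL cell monolayers inoculated with 100 CCID50 of virus. Compounds added after a 1–2 h adsorption period. Virus-induced cytopathic effect scored microscopically at 3 days post infection as % of untreated controls. EC50 derived from graphical plots.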

Human alphaherpesvirus 1 [19] = assay: Antiviral activity against TK-deficient and ACR-resistant Herpes simplex virus type 1 KOS infected in HEL cells assessed as inhibition of virus-induced cytopathic effect; format: functional, organism-based; conditions: Human alphaherpesvirus 1, KOS; outline: as §6
[20] = Cytotoxicity against human HEL cells assessed as alteration in cellular morphology by microscopic analysis; format: cell-based; outline: as §5
[21] = Cytotoxicity against human HuH7 cells; format: cell-based; conditions: Huh-7 cells
[22] = Cytotoxicity against human HepAD38 cells; format: cell-based

Row | Structure (SMILES) | EC50 [1] [µM] | EC50 [2] [µM] | EC50 [3] [µM] | EC50 [4] [µM] | EC50 [5] [µM] | CC50 at 7 day [6] [µM] | CC50 at 7 day [7] [µM] | EC50 [8] [µM] | EC50 [9] [µM] | EC50 [10] [µM] | EC50 [11] [µM] | EC50 [12] [µM] | EC50 [13] [µM] | EC50 [14] [µM] | inhibition [15] | Activity (Influenza A virus) | Activity (Influenza B virus) | inhibition [16] | inhibition (Sindbis virus) | inhibition (Feline coronavirus) | other results
1 | Nc1ncnc2c1ncn2CCOCP(=O)([O-])[S-].[Na+].[Na+] (stereo unspecified) | 16 | 23 | 1.9 | 17 | 14 | > 30 | > 30 | 1.64 | 2.8 | 0.49 | 2.77 | 0.3 | 0.22 | 0.88 | inactive | inactive | inactive | inactive | inactive | inactive | Activity (HeLa): Non-toxic; Activity (Vero): Non-toxic; Activity [17]: Non-toxic; EC50 (Human alphaherpesvirus 1 [18]): 40 µM; EC50 (Human alphaherpesvirus 1 [19]): 24 µM; MCC [20]: > 200 µM; CC50 [21]: > 150 µM; CC50 [22]: > 150 µM
2 | C[C@H](Cn1cnc2c(N)ncnc21)OCP(=O)([O-])[S-].[Na+].[Na+] (stereo partly specified) | 14 | 7.9 | 0.38 | 9.7 | 4.2 | > 100 | > 100 | 4.49 | 0.51 | 0.38 | 0.71 | 0.34 | 0.2 | 0.12 | inactive | inactive | inactive | inactive | inactive | inactive | Activity (HeLa): Non-toxic; Activity (Vero): Non-toxic; Activity [17]: Non-toxic; EC50 (Human alphaherpesvirus 1 [18]): 169 µM; EC50 (Human alphaherpesvirus 1 [19]): 80 µM; MCC [20]: > 200 µM; CC50 [21]: > 150 µM; CC50 [22]: > 150 µM
